Converted amounts (≈) assume the structure as drawn.
Legend:
Pseudomonas aeruginosa = assay: Antimicrobial activity against Pseudomonas aeruginosa ATCC 27853 incubated for 20 hrs by microdilution method; format: functional; details: ATCC 27853, 20 h
In short: (§1)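 Broth microdilution MIC testing done following CLSI guidelines.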

Staphylococcus aureus [1] = assay: Antimicrobial activity against Staphylococcus aureus USA300/ST8 incubated for 20 hrs by microdilution method; details: USA300 ST8, 20 h
[2] = test system: Staphylococcus epidermidis; assay: Antimicrobial activity against Staphylococcus epidermidis ATCC 12228 incubated for 20 hrs by microdilution method; format: functional; details: ATCC 12228, 20 h; in short: as §1
Staphylococcus aureus [3] = assay: Antimicrobial activity against Staphylococcus aureus ST239 incubated for 20 hrs by microdilution method; format: functional; details: CN79, 20 h
In short: (§2)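 MIC determined by microdilution following Clinical & Laboratory Standards Institute (CLSI) guidelines, read in µg/mL, against a panel of hospital- and community-acquired MRSA strains.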

Staphylococcus aureus [4] = assay: Antimicrobial activity against Staphylococcus aureus HA W231 ST45 incubated for 20 hrs by microdilution method; format: functional; details: HA W231 ST45, 20 h; in short: as §2
Staphylococcus aureus [5] = assay: Antimicrobial activity against Staphylococcus aureus HA W235 ST5 incubated for 20 hrs by microdilution method; format: functional; details: HA W235 ST5, 20 h; in short: as §2
Staphylococcus aureus [6] = assay: Antimicrobial activity against CA-methicillin-resistant Staphylococcus aureus W46 ST59 incubated for 20 hrs by microdilution method; details: W46 ST59, 20 h
Staphylococcus aureus [7] = assay: Antimicrobial activity against CA-methicillin-resistant Staphylococcus aureus W48 ST217 incubated for 20 hrs by microdilution method; details: W48 ST217, 20 h
Staphylococcus aureus [8] = assay: Antimicrobial activity against Staphylococcus aureus ATCC BAA43 incubated for 20 hrs by microdilution method; format: functional; details: ATCC BAA43, 20 h; in short: as §2
Streptococcus agalactiae = assay: Antimicrobial activity against Streptococcus agalactiae ATCC 12386 incubated for 20 hrs by microdilution method; format: functional; details: ATCC 12386, 20 h; in short: as §1
Enterococcus faecium = assay: Antimicrobial activity against Enterococcus faecium ATCC 19433 incubated for 20 hrs by microdilution method; format: functional; details: ATCC 19433, 20 h; in short: as §1
Staphylococcus aureus [9] = assay: Antimicrobial activity against CA-methicillin-resistant Staphylococcus aureus W45 ST59 incubated for 20 hrs by microdilution method; details: W45 ST59, 20 h
[10] = microbe, parasite or virus in culture; details: Enterobacter cloacae, ATCC 13047, 20 h
Staphylococcus aureus [11] = assay: Antimicrobial activity against CA-methicillin-resistant Staphylococcus aureus W47 ST30 incubated for 20 hrs by microdilution method; format: functional; details: W47 ST30, 20 h; in short: as §2
[12] = Antimicrobial activity against Staphylococcus saprophyticus ATCC 15305 incubated for 20 hrs by microdilution method; format: functional, Staphylococcus saprophyticus subsp. saprophyticus; details: ATCC 15305, 20 h; in short: as §1
Acinetobacter baumannii = assay: Antimicrobial activity against Acinetobacter baumannii ATCC 19606 incubated for 20 hrs by microdilution method; format: functional; details: ATCC 19606 = CIP 70.34 = JCM 6841, 20 h; in short: as §1
Staphylococcus aureus [13] = assay: Antimicrobial activity against Staphylococcus aureus ST22 11B086169 incubated for 20 hrs by microdilution method; format: functional; details: ST22 11B086169, 20 h; in short: as §2
Staphylococcus aureus [14] = assay: Antimicrobial activity against CA-methicillin-resistant Staphylococcus aureus W4 ST338 incubated for 20 hrs by microdilution method; format: functional; details: W4 ST338, 20 h; in short: as §2
Streptococcus pyogenes = assay: Antimicrobial activity against Streptococcus pyogenes ATCC 19615 incubated for 20 hrs by microdilution method; format: functional; details: ATCC 19615, 20 h; in short: as §1
Staphylococcus aureus [15] = assay: Antimicrobial activity against Staphylococcus aureus ATCC BAA44 incubated for 20 hrs by microdilution method; format: functional; details: ATCC BAA44, 20 h; in short: as §2
Streptococcus pneumoniae = assay: Antimicrobial activity against Streptococcus pneumoniae ATCC 49619 incubated for 20 hrs by microdilution method; format: functional; details: ATCC 49619, 20 h; in short: as §1
Staphylococcus aureus [16] = assay: microbe, parasite or virus in culture; details: ATCC 25923, 20 h
[17] = test system: Enterococcus casseliflavus; assay: Antimicrobial activity against Enterococcus casseliflavus ATCC 25788 incubated for 20 hrs by microdilution method; format: functional; details: ATCC 25788, 20 h; in short: as §1
Staphylococcus aureus [18] = assay: microbe, parasite or virus in culture; details: ATCC 29213, 20 h
[19] = Therapeutic index, ratio of CC50 for human HaCaT cells to 1/2 times MIC for Staphylococcus aureus ATCC 25923; format: toxicity; details: read-out: TI
Bacillus subtilis = assay: Inhibition of N-terminal LgBiT-fused Bacillus subtilis NusB expressed in Escherichia coli BL21(DE3)pLysS interaction with C- terminal SmBiT-fused Bacillus subtilis NusE expressed in Escherichia coli BL21(DE3)pLysS at 100 uM preincubated for 10 mins followed by NusE addition and measured after 10 mins by nano-glo luciferase assay relative to control
In short: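 NusB and NusE were mixed 1:1 at 1 µM in PBS, with compound at 100 µM. The read-out was percent inhibition of the NusB-NusE interaction.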

[20] = Therapeutic index, ratio of CC50 for human A549 cells to 1/2 times MIC for Staphylococcus aureus ATCC 25923; format: toxicity; details: read-out: TI
[21] = Cytotoxicity against human A549 cells assessed as reduction in cell viability after 48 to 72 hrs by MTT assay; format: cell-based
[22] = Cytotoxicity against human HaCaT cells assessed as reduction in cell viability after 48 to 72 hrs by MTT assay; format: cell-based

Compound | MIC (Pseudomonas aeruginosa) | MIC (Staphylococcus aureus [1]) | MIC [2] | MIC (Staphylococcus aureus [3]) | MIC (Staphylococcus aureus [4]) | MIC (Staphylococcus aureus [5]) | MIC (Staphylococcus aureus [6]) | MIC (Staphylococcus aureus [7]) | MIC (Staphylococcus aureus [8]) | MIC (Streptococcus agalactiae) | MIC (Enterococcus faecium) | MIC (Staphylococcus aureus [9]) | MIC [10] | MIC (Staphylococcus aureus [11]) | MIC [12] | MIC (Acinetobacter baumannii) | MIC (Streptococcus pneumoniae) | MIC (Staphylococcus aureus [16]) | MIC [17] | MIC (Staphylococcus aureus [18]) | also measured
Cc1onc(-c2ccccc2)c1C(=O)N[C@@H]1C(=O)N2[C@@H]1SC(C)(C)[C@@H]2C(=O)O [OXACILLIN] | > 256 µg/mL | 32 µg/mL (≈ 79.7 µM) | 0.25 µg/mL (≈ 0.623 µM) | > 256 µg/mL | 4 µg/mL (≈ 9.96 µM) | > 256 µg/mL | 8 µg/mL (≈ 19.9 µM) | 64 µg/mL (≈ 159 µM) | > 256 µg/mL | 0.5 µg/mL (≈ 1.25 µM) | 16 µg/mL (≈ 39.9 µM) | 8 µg/mL (≈ 19.9 µM) | > 256 µg/mL | 4 µg/mL (≈ 9.96 µM) | 1 µg/mL (≈ 2.49 µM) | > 256 µg/mL | 2 µg/mL (≈ 4.98 µM) | 0.5 to 1 µg/mL (≈ 1.25 to 2.49 µM) | 32 µg/mL (≈ 79.7 µM) | 0.25 µg/mL (≈ 0.623 µM) | MIC (Staphylococcus aureus [13]): 64 µg/mL (≈ 159 µM); MIC (Staphylococcus aureus [14]): 0.5 µg/mL (≈ 1.25 µM); MIC (Streptococcus pyogenes): 0.0625 µg/mL (≈ 0.156 µM); MIC (Staphylococcus aureus [15]): > 256 µg/mL
CC(C)(C)c1cccc(NCc2cc([N+](=O)[O-])ccc2O)c1 | > 256 µg/mL | 8 µg/mL (≈ 26.6 µM) | 16 µg/mL (≈ 53.3 µM) | 8 µg/mL (≈ 26.6 µM) | 8 µg/mL (≈ 26.6 µM) | 4 µg/mL (≈ 13.3 µM) | 8 µg/mL (≈ 26.6 µM) | 4 µg/mL (≈ 13.3 µM) | 2 µg/mL (≈ 6.66 µM) | 16 µg/mL (≈ 53.3 µM) | 32 µg/mL (≈ 107 µM) | 8 µg/mL (≈ 26.6 µM) | > 256 µg/mL | 4 µg/mL (≈ 13.3 µM) | 1 µg/mL (≈ 3.33 µM) | > 256 µg/mL | 8 µg/mL (≈ 26.6 µM) | 2 µg/mL (≈ 6.66 µM) | 32 µg/mL (≈ 107 µM) | 4 µg/mL (≈ 13.3 µM) | selectivity ratio [19]: 6; inhibition (Bacillus subtilis): 39.5%; selectivity ratio [20]: 6; CC50 [21]: 18.3 µM; MIC (Staphylococcus aureus [13]): 8 µg/mL (≈ 26.6 µM); CC50 [22]: 20.2 µM; MIC (Staphylococcus aureus [14]): 4 µg/mL (≈ 13.3 µM); MIC (Streptococcus pyogenes): 16 µg/mL (≈ 53.3 µM); MIC (Staphylococcus aureus [15]): 8 µg/mL (≈ 26.6 µM)
O=C(O)c1cn(C2CC2)c2cc(N3CCNCC3)c(F)cc2c1=O [CIPROFLOXACIN] | – | 4 µg/mL (≈ 12.1 µM) | 0.0625 µg/mL (≈ 0.189 µM) | 4 µg/mL (≈ 12.1 µM) | 2 µg/mL (≈ 6.04 µM) | 4 µg/mL (≈ 12.1 µM) | 0.25 µg/mL (≈ 0.754 µM) | 4 µg/mL (≈ 12.1 µM) | 2 µg/mL (≈ 6.04 µM) | 4 µg/mL (≈ 12.1 µM) | 4 µg/mL (≈ 12.1 µM) | 0.25 µg/mL (≈ 0.754 µM) | – | 0.5 µg/mL (≈ 1.51 µM) | 0.5 µg/mL (≈ 1.51 µM) | 2 µg/mL (≈ 6.04 µM) | – | 0.5 to 1 µg/mL (≈ 1.51 to 3.02 µM) | 4 µg/mL (≈ 12.1 µM) | 0.5 to 1 µg/mL (≈ 1.51 to 3.02 µM) | MIC (Staphylococcus aureus [13]): 4 µg/mL (≈ 12.1 µM); MIC (Staphylococcus aureus [14]): 0.5 µg/mL (≈ 1.51 µM); MIC (Streptococcus pyogenes): 0.5 µg/mL (≈ 1.51 µM); MIC (Staphylococcus aureus [15]): 4 µg/mL (≈ 12.1 µM)
CN[C@H](CC(C)C)C(=O)N[C@H]1C(=O)N[C@@H](CC(N)=O)C(=O)N[C@H]2C(=O)N[C@H]3C(=O)N[C@H](C(=O)N[C@H](C(=O)O)c4cc(O)cc(O)c4-c4cc3ccc4O)[C@H](O)c3ccc(c(Cl)c3)Oc3cc2cc(c3O[C@@H]2O[C@H](CO)[C@@H](O)[C@H](O)[C@H]2O[C@H]2C[C@](C)(N)[C@H](O)[C@H](C)O2)Oc2ccc(cc2Cl)[C@H]1O [VANCOMYCIN] | > 256 µg/mL | – | – | – | – | – | – | – | – | 0.5 µg/mL (≈ 0.345 µM) | – | – | > 256 µg/mL | – | 1 µg/mL (≈ 0.69 µM) | > 256 µg/mL | 0.5 µg/mL (≈ 0.345 µM) | 1 to 2 µg/mL (≈ 0.69 to 1.38 µM) | 4 µg/mL (≈ 2.76 µM) | – | –
O=[N+]([O-])c1ccc(O)c(/C=N/c2ccccc2Cl)c1 | > 256 µg/mL | – | – | – | – | – | – | – | – | – | > 256 µg/mL | – | > 256 µg/mL | – | – | 256 µg/mL (≈ 925 µM) | 64 µg/mL (≈ 231 µM) | 2 µg/mL (≈ 7.23 µM) | – | 16 µg/mL (≈ 57.8 µM) | selectivity ratio [19]: 96; inhibition (Bacillus subtilis): 45.7%; selectivity ratio [20]: 119; CC50 [21]: 432 µM; CC50 [22]: 347 µM

— ChEMBL document CHEMBL4364256, “Design, synthesis and biological evaluation of antimicrobial diarylimine and -amine compounds targeting the interaction between the bacterial NusB and NusE proteins” (Eur J Med Chem, 2019)
